Measured values taken from ChEMBL document CHEMBL4706596, “Synthesis, biological evaluation, in silico modeling and crystallization of novel small monocationic molecules with potent antiproliferative activity by dual mechanism” (Eur J Med Chem, 2020).

Assays:
HeLa [1] = assay: Induction of cell cycle arrest in human HeLa cells assessed as accumulation at G2/M phase at 2.5 uM incubated for 24 hrs by PI staining based flowcytometry analysis (reference value: 10.70 %); assay type: functional
HT-29 [2] = assay: Induction of apoptosis in human HT-29 cells at 2.5 to 5 uM by annexin V-FITC and PI staining based flowcytometry analysis; assay type: functional, cell-based; conditions: dose 2.5-5 µM, time 24-48 hrs, TDE = time-dependent effect
Procedure, shortened: (§1)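 Treated cells were collected at different times, dual-stained with annexin V-FITC (phosphatidylserine exposure) and propidium iodide (DNA), and analysed by bi-parametric flow cytometry.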

HT-29 [3] = assay: Induction of cell cycle arrest in human HT-29 cells assessed as accumulation at G0/G1 phase at 1 uM incubated for 24 hrs by PI staining based flowcytometry analysis (reference value: 60.20 %); assay type: functional
HT-29 [4] = assay: Induction of cell cycle arrest in human HT-29 cells assessed as accumulation at G0/G1 phase at 2.5 uM incubated for 24 hrs by PI staining based flowcytometry analysis (reference value: 60.20 %); assay type: functional
HT-29 [5] = assay: Antiproliferative activity against human HT-29 cells assessed as inhibition of cell proliferation incubated for 72 hrs by MTT assay; assay type: functional
Procedure, shortened: (§2)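 Cells seeded at 8 × 10³/well and held 18 h at 37 °C, 5% CO₂. Medium then replaced with compound at several concentrations for 72 h at 37 °C, followed by MTT viability read-out. GI50 is taken against cells given the maximum DMSO (0.25%), which is set as 100% viability. Dose-response curves come from at least three independent experiments run in triplicate and are reported as mean ± SE.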

[6] = Inhibition of [methyl-14C]choline uptake in human HepG2 cells at 30 uM incubated for 10 mins followed by removal of medium containing compound and subsequent addition of [methyl-14C]choline measured after 5 mins relative to control; assay type: functional; conditions: HepG2, 10 min
Procedure, shortened: (§3)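 Cells at 200,000/well were incubated for 10 min at 37 °C in medium with or without CKα1 inhibitor. The medium was then removed and cells were exposed to [methyl-¹⁴C]choline (31 Ci/mol) for 5 min at 37 °C. Uptake was stopped by aspiration and two ice-cold PBS washes containing choline. Inhibition is expressed as % of untreated control.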

HT-29 [7] = assay: Induction of cell cycle arrest in human HT-29 cells assessed as accumulation at G2/M phase at 1 uM incubated for 24 hrs by PI staining based flowcytometry analysis (reference value: 12.40 %); assay type: functional
HeLa [8] = assay: Induction of cell cycle arrest in human HeLa cells assessed as accumulation at G2/M phase at 1 uM incubated for 24 hrs by PI staining based flowcytometry analysis (reference value: 10.7 %); assay type: functional
RS4-11 = assay: Antiproliferative activity against human RS4-11 cells assessed as inhibition of cell proliferation incubated for 72 hrs by MTT assay; assay type: functional; procedure, shortened: as §2
HT-29 [9] = assay: Induction of mitochondrial membrane potential loss in human HT-29 cells measured for 48 hrs by JC1 staining based flow cytometry analysis; assay type: functional, cell-based; conditions: dose 2.5-5 µM
Procedure, shortened: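 Cells were treated with compound, then stained with the fluorescent dye JC-1. Loss of mitochondrial membrane potential was monitored by flow cytometry.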

HeLa [10] = assay: Induction of cell cycle arrest in human HeLa cells assessed as accumulation at G0/G1 phase at 1 uM incubated for 24 hrs by PI staining based flowcytometry analysis (reference value: 57 %); assay type: functional
HeLa [11] = assay: Induction of apoptosis in human HeLa cells at 2.5 to 5 uM by annexin V-FITC and PI staining based flowcytometry analysis; assay type: functional, cell-based; conditions: dose 2.5-5 µM, time 24-48 hrs, TDE = time-dependent effect; procedure, shortened: as §1
Choline kinase alpha [12] = target: T1, Choline kinase alpha (Homo sapiens, UniProt P35790); assay: (§4) Inhibition of human CKalpha1 assessed as reduction in 14C incorporation from [methyl-14C]choline to phosphatidylcholine using [methyl-14C]choline as substrate preincubated for 5 mins in presence of ATP and MgCl2 followed by substrate addition and measured after 10 mins by liquid scintillation counting method relative to control
Procedure, shortened: (§5)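 Purified human CKα1 (20 ng) in 100 mM Tris pH 8.5 with 10 mM MgCl₂ and 10 mM ATP, DMSO ≤0.1%, was preincubated 5 min at 37 °C. Reaction was started with 1 mM [methyl-¹⁴C]choline (4500 dpm/nmol), run 10 min at 37 °C and stopped in boiling water. Product was separated by silica TLC, scraped and scintillation-counted against DMSO controls. At least three experiments were run; IC50 was obtained from sigmoidal dose-response fits.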
Target sequence in this assay (P35790 whole entry): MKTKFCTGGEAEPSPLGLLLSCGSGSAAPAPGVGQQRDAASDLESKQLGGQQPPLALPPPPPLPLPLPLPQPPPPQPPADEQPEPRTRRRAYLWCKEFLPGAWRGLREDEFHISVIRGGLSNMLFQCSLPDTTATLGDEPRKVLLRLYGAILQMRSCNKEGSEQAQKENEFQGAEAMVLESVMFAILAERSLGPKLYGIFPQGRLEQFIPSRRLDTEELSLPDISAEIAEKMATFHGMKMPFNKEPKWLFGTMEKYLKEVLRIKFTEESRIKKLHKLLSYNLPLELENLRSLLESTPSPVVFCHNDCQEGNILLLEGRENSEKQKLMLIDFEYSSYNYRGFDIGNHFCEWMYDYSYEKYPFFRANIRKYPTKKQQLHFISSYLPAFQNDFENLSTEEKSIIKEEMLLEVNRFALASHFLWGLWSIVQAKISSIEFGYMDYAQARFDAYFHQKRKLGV

HeLa [13] = assay: Induction of cell cycle arrest in human HeLa cells assessed as accumulation at S phase at 1 uM incubated for 24 hrs by PI staining based flowcytometry analysis (reference value: 32.30 %); assay type: functional
HeLa [14] = assay: Induction of apoptosis in human HeLa cells measured for 48 hrs by annexin V-FITC and PI staining based flowcytometry analysis; assay type: functional, cell-based; conditions: dose 2.5-5 µM; procedure, shortened: as §1
HT-29 [15] = assay: Induction of apoptosis in human HT-29 cells measured for 48 hrs by annexin V-FITC and PI staining based flowcytometry analysis; assay type: functional, cell-based; conditions: dose 2.5-5 µM; procedure, shortened: as §1
HeLa [16] = assay: Induction of cell cycle arrest in human HeLa cells assessed as accumulation at G0/G1 phase at 2.5 uM incubated for 24 hrs by PI staining based flowcytometry analysis (reference value: 57 %); assay type: functional
[17] = Inhibition of [methyl-14C]choline uptake in human HepG2 cells at 10 uM incubated for 10 mins followed by removal of medium containing compound and subsequent addition of [methyl-14C]choline measured after 5 mins relative to control; assay type: functional; conditions: HepG2, 10 min; procedure, shortened: as §3
Choline kinase alpha [18] = target: T1, Choline kinase alpha; assay: as §4, with “[…] at 30 uM” for “phosphatidylcholine”; conditions: time 15.0 min; procedure, shortened: as §5
Target sequence in this assay (P35790 whole entry, looked up): as the sequence (P35790 whole entry) above

Choline kinase alpha [19] = target: T1, Choline kinase alpha; assay: as §4, with “[…] at 10 uM” for “phosphatidylcholine”; conditions: time 15.0 min; procedure, shortened: as §5
Target sequence in this assay (P35790 whole entry, looked up): as the sequence (P35790 whole entry) above

[20] = Inhibition of [methyl-14C]choline uptake in human HT-29 cells at 30 uM incubated for 10 mins followed by removal of medium containing compound and subsequent addition of [methyl-14C]choline measured after 5 mins relative to control; assay type: functional; conditions: HT-29, 10 min; procedure, shortened: as §3
HT-29 [21] = assay: Induction of cell cycle arrest in human HT-29 cells assessed as accumulation at S phase at 1 uM incubated for 24 hrs by PI staining based flowcytometry analysis (reference value: 27.40 %); assay type: functional
[22] = target: Choline/ethanolamine kinase (Homo sapiens, UniProt Q9Y259); assay: Binding affinity to human CKbeta assessed as dissociation constant by spectroflurometry
Procedure, shortened: (§6)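 Purified human CK (cloned as reported earlier) at 1 µM was titrated with compound in 25 mM Tris, 150 mM NaCl, pH 7.5 at 25 °C. Compound ranges were 0.1–10 µM for CKα1 and 0.5–200 µM for CKβ. Tryptophan quenching was read with excitation at 280 nm, emission 300–400 nm and 5 nm slits. DMSO-matched controls were run, and Kd was fitted to a single-site model. Results are given as mean ± SD.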

HT-29 [23] = assay: Induction of cell cycle arrest in human HT-29 cells assessed as increase accumulation of G0/G1 phase incubated for 24 hrs by PI staining based flowcytometry analysis; conditions: dose 1-2.5 µM
HT-29 [24] = assay: Induction of cell cycle arrest in human HT-29 cells assessed as accumulation at G2/M phase at 2.5 uM incubated for 24 hrs by PI staining based flowcytometry analysis (reference value: 12.40 %); assay type: functional
HeLa [25] = assay: Induction of cell cycle arrest in human HeLa cells assessed as accumulation at S phase at 2.5 uM incubated for 24 hrs by PI staining based flowcytometry analysis (reference value: 32.30 %); assay type: functional
[26] = Inhibition of [methyl-14C]choline uptake in human HT-29 cells at 10 uM incubated for 10 mins followed by removal of medium containing compound and subsequent addition of [methyl-14C]choline measured after 5 mins relative to control; assay type: functional; conditions: HT-29, 10 min; procedure, shortened: as §3
HeLa [27] = assay: Induction of mitochondrial membrane potential loss in human HeLa cells by JC1 staining based flow cytometry analysis; conditions: dose 2.5-5 µM
HT-29 [28] = assay: Induction of cell cycle arrest in human HT-29 cells assessed as accumulation at S phase at 2.5 uM incubated for 24 hrs by PI staining based flowcytometry analysis (reference value: 27.40 %); assay type: functional
Choline kinase alpha [29] = target: T1, Choline kinase alpha; assay: Binding affinity to human CKalpha1 assessed as dissociation constant by spectroflurometry; procedure, shortened: as §6
Target sequence in this assay (P35790 whole entry): as above

HeLa [30] = assay: Antiproliferative activity against human HeLa cells assessed as inhibition of cell proliferation incubated for 72 hrs by MTT assay; assay type: functional; procedure, shortened: as §2
Homo sapiens = species on record: Homo sapiens; assay: Selectivity index, ratio of Kd for human CKbeta to Kd for human CKalpha1
CCRF-CEM = assay: Antiproliferative activity against human CCRF-CEM cells assessed as inhibition of cell proliferation incubated for 72 hrs by MTT assay; assay type: functional; procedure, shortened: as §2

Choline/ethanolamine kinase, sequence (Q9Y259 whole entry): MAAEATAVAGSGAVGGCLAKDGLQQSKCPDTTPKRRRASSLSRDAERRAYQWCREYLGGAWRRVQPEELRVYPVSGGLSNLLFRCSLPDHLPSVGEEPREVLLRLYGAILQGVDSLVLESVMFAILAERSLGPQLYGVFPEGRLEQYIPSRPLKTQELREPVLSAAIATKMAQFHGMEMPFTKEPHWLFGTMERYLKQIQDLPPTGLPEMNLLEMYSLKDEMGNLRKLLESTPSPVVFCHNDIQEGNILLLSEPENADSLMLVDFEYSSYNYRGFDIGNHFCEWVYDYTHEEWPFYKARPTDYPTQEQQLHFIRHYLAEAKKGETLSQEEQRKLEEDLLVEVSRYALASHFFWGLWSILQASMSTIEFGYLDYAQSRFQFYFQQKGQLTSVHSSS

Clc1ccc2c(N3CCCCCC3)cc[n+](Cc3ccc(-c4ccccc4)cc3)c2c1.[Br-]
Activity (HeLa [1]): 4.5% | Activity (HT-29 [2]): Tde | Activity (HT-29 [3]): 88% | Activity (HT-29 [4]): 86.3% | GI50 (HT-29 [5]): 90 nM | inhibition at 30 µM [6]: 95.5% | Activity (HT-29 [7]): 6.9% | Activity (HeLa [8]): 7.31% | GI50 (RS4-11): 60 nM | Activity (HT-29 [9]): Dose-dependent effect | Activity (HeLa [10]): 67.47% | Activity (HeLa [11]): Tde | IC50 (Choline kinase alpha [12]): 6.74 µM | Activity (HeLa [13]): 25.23% | Activity (HeLa [14]): Dose-dependent effect | Activity (HT-29 [15]): Dose-dependent effect | Activity (HeLa [16]): 66.27% | inhibition at 10 µM [17]: 88.2% | inhibition (Choline kinase alpha [18]): 94.4% | inhibition (Choline kinase alpha [19]): 74.4% | inhibition at 30 µM [20]: 96.7% | Activity (HT-29 [21]): 5.1% | Kd [22]: 63 µM | Activity (HT-29 [23]): Dose-dependent effect | Activity (HT-29 [24]): 7.9% | Activity (HeLa [25]): 27.31% | inhibition at 10 µM [26]: 86.9% | Activity (HeLa [27]): Dose-dependent effect | Activity (HT-29 [28]): 5.8% | Kd (Choline kinase alpha [29]): 370 nM | GI50 (HeLa [30]): 360 nM | Ratio (Homo sapiens): 171 | GI50 (CCRF-CEM): 150 nM
